# Assay outcomes (PubChem BioAssay)
# MrgX1 ag – agonists of human MrgX1 receptor; Q96LB2; MrgX1-HEK293 cells, Fluo-4 calcium fluorescence, agonist mode; active compounds read high; B-score at 10 µM; actives 0.44% (n = 310,000);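 active means calcium response B-score plate-corrected fluorescence ratio at least 3 library SD, with starting fluorescence B-score inside 5 SD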
#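 System: HEK293 cells stably expressing human MrgX1 receptor; Dosing: test compound in the initial addition of three; Schedule: overnight plating, then 30 min 37 °C plus 30 min room-temperature dye loading; Detection: kinetic calcium dye fluorescence, Fluo-4 NW; Controls: per-plate positive and negative controls for Z′ factor.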
# RGS4 act – potentiators or activators of RGS4 | HEK293 M3R/inducible RGS4, carbachol calcium flux Fluo4; active compounds read low | B-score at 10 µM | actives 0.92% (n = 310,000);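 active means B-score of the integrated calcium signal more than 4 SD below the library mean, with starting fluorescence not abnormally high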;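 further: negative B-score means reduced calcium response which marks RGS4 activation or potentiation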
#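 Assay system: Inducible-RGS4 HEK293 cells carrying M3 receptor | Schedule: Compound preincubation 20 min at room temperature before agonist | Signal: Kinetic calcium fluorescence imaging with Fluo4-AM dye, 2 µM | Read-out basis: B score from integrated fluorescence ratio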
# MrgX1 PAM – allosterically activates human MrgX1 receptor signaling. Q96LB2. MrgX1-HEK293, Fluo-4 calcium flux, FDSS; active compounds read high. B-score at 10 µM. actives 0.63% (n = 310,000). AID 588675;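 active means plate-corrected calcium response at least 3 library SD above typical, normal starting fluorescence, not activating the receptor alone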;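 further: compound read alongside a low EC10 to EC30 dose of BAM8-22 agonist; peak minus trough fluorescence over baseline measured at the second addition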
# MrgX1 antag – human MrgX1 receptor antagonism, primary screen; actives 1.3% (n = 310,000); B-score at 10 µM; AID 588676; MRGX1-HEK293 calcium flux, Fluo-4, BAM8-22 antagonism; active compounds read low;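 active means calcium-response B-score plate-corrected more than 3 library SD below zero, starting fluorescence within 5 deviations, no agonist response on first addition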;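 further: peak minus trough fluorescence over baseline after final BAM8-22 challenge near maximal dose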
# Cl transport mod – modulators of human KCC2 chloride dependent transport. Q9H2X9. KCC2 cells, thallium flux FluoZin-2 fluorescence. B-score of Tl+ flux slope (higher = more flux/activation; lower = inhibition) at 10 µM. actives 2.2% (n = 190,000);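 active means thallium flux slope and its plate-corrected score both differing from the plate sample mean at a set confidence after two filtering rounds, in either direction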;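 further: slope of fluorescence scaled to starting intensity during 10 to 20 s after thallium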
# Target sequence (Q9H2X9 whole entry, looked up): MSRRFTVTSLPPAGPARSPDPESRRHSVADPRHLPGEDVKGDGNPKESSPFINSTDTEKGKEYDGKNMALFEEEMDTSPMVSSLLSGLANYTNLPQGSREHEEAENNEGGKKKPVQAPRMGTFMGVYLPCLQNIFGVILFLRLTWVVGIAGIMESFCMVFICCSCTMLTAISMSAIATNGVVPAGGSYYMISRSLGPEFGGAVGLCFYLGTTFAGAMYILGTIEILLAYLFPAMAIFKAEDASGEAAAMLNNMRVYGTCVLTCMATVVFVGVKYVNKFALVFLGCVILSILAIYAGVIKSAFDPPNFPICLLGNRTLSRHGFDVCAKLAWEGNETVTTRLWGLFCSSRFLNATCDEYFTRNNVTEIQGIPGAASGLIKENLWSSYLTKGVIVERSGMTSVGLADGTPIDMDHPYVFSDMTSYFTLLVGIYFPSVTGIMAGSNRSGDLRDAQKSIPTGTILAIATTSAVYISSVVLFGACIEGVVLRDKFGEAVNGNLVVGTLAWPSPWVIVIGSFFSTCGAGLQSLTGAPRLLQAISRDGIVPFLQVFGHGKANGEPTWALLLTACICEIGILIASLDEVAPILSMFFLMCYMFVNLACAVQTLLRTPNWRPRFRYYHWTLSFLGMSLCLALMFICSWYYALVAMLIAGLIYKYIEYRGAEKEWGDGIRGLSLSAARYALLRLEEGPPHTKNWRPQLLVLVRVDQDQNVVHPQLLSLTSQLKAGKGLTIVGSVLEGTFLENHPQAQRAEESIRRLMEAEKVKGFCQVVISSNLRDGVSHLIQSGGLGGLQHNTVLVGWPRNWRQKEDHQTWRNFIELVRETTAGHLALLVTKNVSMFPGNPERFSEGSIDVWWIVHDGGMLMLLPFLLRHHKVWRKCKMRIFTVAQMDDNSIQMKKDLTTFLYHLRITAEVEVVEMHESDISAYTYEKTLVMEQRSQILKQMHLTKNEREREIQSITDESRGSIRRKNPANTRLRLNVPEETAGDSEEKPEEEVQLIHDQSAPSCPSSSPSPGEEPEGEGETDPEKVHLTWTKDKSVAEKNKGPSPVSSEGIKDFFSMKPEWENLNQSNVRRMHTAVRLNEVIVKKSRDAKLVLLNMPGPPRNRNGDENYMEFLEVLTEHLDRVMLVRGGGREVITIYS
# RGS4 block – inhibitors of human RGS4 | P49798 | HEK293 M3R/RGS4 inducible, Fluo-4 calcium flux; active compounds read high; triggered by carbachol at its EC20 | B-score at 10 µM | actives 0.45% (n = 310,000);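 active means B-score, a plate-corrected calcium signal, over three deviations above library mean, with baseline fluorescence within five deviations of library mean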;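 further: RGS4 expression induced by doxycycline in cells with stable M3 receptor; B-score is computed from the integrated fluorescence ratio over baseline after carbachol; higher B-score means a larger calcium signal and so more RGS4 inhibition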
# Starred values were filed as active, the others as inactive; i = inactive; / = no result shown. Hits are enriched below; roughly 4.7% of the tested compounds scored in any of these assays.
SMILES,MrgX1 ag,RGS4 act,MrgX1 PAM,MrgX1 antag,Cl transport mod,RGS4 block
CCOC(=O)Cc1csc(NC(=S)NC(=O)c2ccc(C)cc2)n1,i,i,i,i,55*,i
CNC(=S)N/N=C(\C)c1ccc(Cl)s1,i,i,i,i,13*,i
Cc1ccc(C(=O)c2ccc(C)cc2)cc1,i,i,i,i,-1.4,i
O=[N+]([O-])c1ccc(Nc2ccccc2)c2nonc12,i,i,i,i,/,i
COc1ccc2[nH]cc(/C=C/c3cc[n+](C)cc3)c2c1,i,i,i,-7.9*,/,i
O=[N+]([O-])c1ccc(NC(=S)NCCc2ccccc2)cc1,i,i,i,-4.9*,-4.8,i
Cc1ccc2c(c1)C=CC(C#N)N2C(=O)c1ccccc1 (centres undefined),i,i,i,i,-1.6,i
O=C1/C(=C\c2cccc([N+](=O)[O-])c2O)SC(=S)N1Cc1ccccc1,i,i,i,-8*,/,i
COc1ccc(CC2(CO)CCN(CC3=Cc4cc(Cl)ccc4OC3)CC2)cc1,i,i,i,i,-0.19,i
COc1ccccc1NS(=O)(=O)c1cccc(C(=O)NCC(c2ccccc2OC)N2CCCC2)c1 (centres undefined),i,i,i,-5.7*,/,i
O=[N+]([O-])c1ccc(Oc2ccc(F)cc2)c2ccncc12,i,i,i,i,0.25,i
O=C1/C(=C\c2cc(Br)cc(Br)c2O)SC(=S)N1Cc1ccccc1,i,i,i,-6.1*,/,i
O=C(Nc1ccc(F)cc1)c1nc2c(nnn2Cc2cccc3ccccc23)c(=O)[nH]1,i,i,i,i,-1.4,i
O=C(Cn1ccc2ccccc2c1=O)NCC(=O)N1CCN(c2ccc(F)cc2)CC1,i,i,i,i,/,i
C#CCOCCOCCOCCNc1nc(N2CCN(C(=O)CCCCCCCCCCNC(=O)[C@@H](CCSC)n3cc(CCO)nn3)CC2)nc(N2CCN(C(=O)CCCCCCCCCCNC(=O)[C@H](CCCN=C(N)N)n3cc(C[C@@H](C)CC)nn3)CC2)n1,i,/,i,i,/,/
O=C(NNC(=O)C1C2C=CC(C2)C1C(=O)O)c1ccccc1O (centres undefined),i,i,i,i,/,i
COCc1cc(C)n(CC(=O)Nc2ccc(N3CCOCC3)cc2)c(=O)c1C#N,i,i,i,i,/,i
CCc1ccc(S(=O)(=O)/N=C2/C=C(Sc3ncn[nH]3)C(=O)c3ccccc32)cc1,i,/,7*,i,-1.2,/
CN1CCOc2cc(S(=O)(=O)NCc3ccc(S(N)(=O)=O)cc3)ccc21,i,i,i,i,/,i
C=CCOc1ccccc1CN(CCc1ccccc1)C(=O)c1cccc(S(C)(=O)=O)c1,i,i,i,i,/,i
COc1ccc(F)cc1S(=O)(=O)NCc1ccccc1,i,i,i,i,0.37,i
COc1ccccc1C(=O)NNC(=S)NC(=O)c1ccco1,50*,i,i,i,16*,i
COc1cc(/C=C2\C(=N)N3N=C(C)SC3=NC2=O)cc(Cl)c1OCCOc1ccc(NC(C)=O)cc1,i,i,7.6*,i,/,i
Cc1ccc(CNC(=S)NC2CCCCC2)cc1,i,i,i,i,/,i
CCOP(=O)(OCC)c1nc(-c2ccccc2)oc1N1CCCCC1,i,i,i,i,/,i
CCOC(=O)Cc1csc(NC(=O)c2ccc(Br)s2)n1,31*,i,i,i,0.28,i
COc1ccc(-c2nn(-c3ccccc3)cc2/C=N/N=C(N)N)cc1OC,44*,i,i,i,-0.72,i
C#CCOCCOCCOCCNc1nc(N2CCN(C(=O)CCCCCCCCCCNC(=O)Cn3cc(C[C@@H](C)O)nn3)CC2)nc(N2CCN(C(=O)CCCCCCCCCCNC(=O)[C@@H]([C@H](C)CC)n3cc(CCCCCN)nn3)CC2)n1,i,/,6.9*,i,/,/
